Source: PMC11235002 (BMJ Oncology, 2024)
Marks after values point to notes of the source that are not given here.

Columns and labels:
[1] = system: patients with advanced or metastatic solid tumours; test: Safety: treatment-emergent adverse events; type: in vivo, human
Method in brief: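 Safety covered monotherapy Parts 1a/2, with oral tablet or capsule dosing twice daily on days 1–28 of 28-day cycles. TEAEs were graded by CTCAE v4.03, which counts malignant progression as an AE. Laboratory values, vital signs and physical examinations were also monitored. The safety population was all patients receiving ≥1 dose. DLTs were defined as grade 3–4 toxicities, urea cycle inhibition, or AUC0–12h >100 µg.h/mL.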

T-cell = conditions: in vitro; cited from earlier work
[2] = INCB001158 plasma pharmacokinetics; type: in vivo, human; conditions: for Cmax: Cmax (mean±SD); for half-life: t1/2 (mean±SD)
[3] = system: advanced or metastatic solid tumours; test: Antitumour activity per RECIST v1.1; type: in vivo, human
Method in brief: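 Part 1a monotherapy dose escalation used a standard 3+3 design, with 8 dose levels from 50 mg to 1000 mg. The test compound was given orally twice daily as tablet or capsule on days 1–28 of 28-day cycles. BOR, ORR and PFS followed RECIST v1.1, with confirmed responses unless stated otherwise. Response-evaluable patients had ≥1 dose, a baseline scan and ≥1 postbaseline scan, or qualifying discontinuation.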

urea cycle = test: Urea cycle inhibition monitored via orotic acid levels; type: in vivo, human
[4] = human, plasma, oral, 50 mg, Part 1a C1D1 single dose 50 mg (n=8)
[5] = human, plasma, oral, 75 mg, Part 1a C1D1 single dose 75 mg (n=7)
[6] = monotherapy dose escalation Part 1a total (n=25)
[7] = monotherapy dose escalation Part 1a total (n=30)
[8] = monotherapy dose expansion Part 2 total (n=73)
[9] = monotherapy dose expansion Part 2 total (n=77)

## C[C@H](N)C(=O)N1C[C@H](CCCB(O)O)[C@](N)(C(=O)O)C1 [INCB001158]
[1]; monotherapy 150 mg bid (n=7)
  Any TEAE: 7 (100.0) n (%)
  Any grade ≥3 TEAE: 1 (14.3) n (%)
  Any irTEAE: 0 n (%)
  Colitis, irTEAE: 0 n (%)
  Constipation, any-grade TEAE: 2 (28.6) n (%)
  Decreased appetite, any-grade TEAE: 2 (28.6) n (%)
  Diarrhoea, any-grade TEAE: 1 (14.3) n (%)
  Fatigue, any-grade TEAE: 3 (42.9) n (%)
  Fatigue, grade ≥3 TEAE: 0 n (%)
  Hypoalbuminaemia, any-grade TEAE: 1 (14.3) n (%)
  Hyponatraemia, any-grade TEAE: 1 (14.3) n (%)
  Hyponatraemia, grade ≥3 TEAE: 1 (14.3) n (%)
  Malignant neoplasm progression, grade ≥3 TEAE: 0 n (%)
  Nausea, any-grade TEAE: 1 (14.3) n (%)
  Oedema peripheral, any-grade TEAE: 1 (14.3) n (%)
  Vomiting, any-grade TEAE: 0 n (%)
[1]; monotherapy 150 mg two times per day, one DLT
  DLT: treatment-related grade 2 malaise
[1]; monotherapy (8 patients)
  TEAEs leading to INCB001158 discontinuation: 7.5%
[1]; monotherapy (10 patients), none considered related to INCB001158
  fatal TEAEs: 9.3%
[1]; monotherapy (33 patients)
  TEAEs leading to INCB001158 dose interruption: 30.8%
[1]; monotherapy (36 patients)
  Serious TEAEs: 33.6%
[1]; monotherapy (N=107)
  patients with grade ≥3 TEAEs: 45.8%
[1]; monotherapy (n=10/107)
  INCB001158-related fatigue: 9.3%
  INCB001158-related nausea: 9.3%
[1]; monotherapy Parts 1a/2
  TEAEs grade 1/2 in severity: 54.2%
[1]; monotherapy Total (N=107)
  ALT increased, any-grade TEAE: 5 (4.7) n (%)
  AST increased, any-grade TEAE: 10 (9.3) n (%)
  Abdominal pain, any-grade TEAE: 18 (16.8) n (%)
  Abdominal pain, grade ≥3 TEAE: 6 (5.6) n (%)
  Anaemia, any-grade TEAE: 17 (15.9) n (%)
  Anaemia, grade ≥3 TEAE: 6 (5.6) n (%)
  Any TEAE: 102 (95.3) n (%)
  Any grade ≥3 TEAE: 49 (45.8) n (%)
  Any irTEAE: 1 (0.9) n (%)
  Colitis, irTEAE: 1 (0.9) n (%)
  Constipation, any-grade TEAE: 23 (21.5) n (%)
  Decreased appetite, any-grade TEAE: 21 (19.6) n (%)
  Diarrhoea, any-grade TEAE: 6 (5.6) n (%)
  Fatigue, any-grade TEAE: 30 (28.0) n (%)
  Fatigue, grade ≥3 TEAE: 6 (5.6) n (%)
  Hypoalbuminaemia, any-grade TEAE: 7 (6.5) n (%)
  Hyponatraemia, any-grade TEAE: 7 (6.5) n (%)
  Hyponatraemia, grade ≥3 TEAE: 3 (2.8) n (%)
  Malignant neoplasm progression, grade ≥3 TEAE: 5 (4.7) n (%)
  Nausea, any-grade TEAE: 24 (22.4) n (%)
  Oedema peripheral, any-grade TEAE: 16 (15.0) n (%)
  Vomiting, any-grade TEAE: 14 (13.1) n (%)
[1]; monotherapy and combination with pembrolizumab
  tolerability: generally well tolerated
[1]; monotherapy, safety-evaluable population
  patients with INCB001158-related TEAEs: 43 n
[1]; monotherapy, one patient, led to discontinuation
  immune-related TEAE of colitis: 0.9%
[1]; monotherapy, one patient, recovered/resolved
  serious INCB001158-related TEAE: grade 3 adrenal haemorrhage
[1]; up to 150 mg two times per day
  maximum tolerated dose: No maximum tolerated dose was reached
T-cell
  T-cell immunosuppression: reversed T-cell immunosuppression in vitro
[2]; after multiple oral administrations, 50 mg to 150 mg two times per day
  dose proportionality of plasma exposure (Cmax, AUC): increased approximately dose proportionally
[2]; human, plasma, oral, 50 mg
  AUC(0-inf): 8860 ± 3810 ng·h/mL
[2]; [4]
  Cmax: 795 ± 259 ng/mL
  half-life: 5.5 ± 1.4 h
[2]; [5]
  Cmax: 1350 ± 379 ng/mL
  half-life: 5.3 ± 1 h
[2]; monotherapy, from predose PK samples
  time to steady state: < 1 week
[3]; monotherapy 100 mg two times per day, Part 2 (n=73), one patient, urothelial cancer
  confirmed partial response: 1.4%
[3]; monotherapy dose escalation Part 1a (n=25)
  objective response: No patient in the monotherapy cohort had an objective response
[3]; monotherapy dose escalation Part 1a (n=25), five patients
  BOR of stable disease: 20.0%
[3]; [6]
  BOR: CR: 0 n (%)
  BOR: NE: 1 (4.0) n (%)
  BOR: PD: 19 (76.0) n (%)
  BOR: PR: 0 n (%)
  BOR: SD: 5 (20.0) n (%)
  ORR: 0 (0 to 13.7) n (%) (95% CI)
[3]; [7]
  PFS events: 21 (70.0) n (%)
  PFS, median (95% CI): 1.8 (1.8 to 1.9) mo
[3]; [8]
  BOR: CR: 0 n (%)
  BOR: Missing: 10 (13.7) n (%)
  BOR: NE: 3 (4.1) n (%)
  BOR: PD: 37 (50.7) n (%)
  BOR: SD: 22 (30.1) n (%)
  ORR: 1 (1.4) (0 to 7.4) n (%) (95% CI)
[3]; monotherapy dose expansion Part 2 total (n=73), well-differentiated urothelial cancer
  BOR: PR: 1 (1.4)† n (%)
[3]; [9]
  PFS events: 58 (75.3) n (%)
  PFS, median (95% CI): 1.9 (1.8 to 2.1) mo
Urea cycle; 150 mg two times per day, highest dose level tested, no symptomatic nor clinically significant urea cycle inhibition
  orotic acid levels: apparent increase in orotic acid levels
Urea cycle; monotherapy, all asymptomatic
  patients with urinary orotic acid levels >10× the upper limit of normal: four
